Measured values: ChEMBL document CHEMBL3785037, “Compound profiling and 3D-QSAR studies of hydrazone derivatives with activity against intracellular Trypanosoma cruzi” (Bioorg Med Chem, 2016)

Legend:
[1] = tested on: Trypanosoma cruzi; assay: Antitrypanosomal activity against intracellular amastigotes stage of recombinant Trypanosoma cruzi Tulahuen expressing beta galactosidase infected in NIH/3T3 cells assessed as growth inhibition after 4 days by HTS-ready assay; format: functional, organism-based; details: NIH3T3, 96 h
Summary of the method: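 NIH-3T3 fibroblasts were mixed 1:1 with β-galactosidase-expressing Tulahuen trypomastigotes from LLC-MK2 culture supernatants, at 1x10^3 cells/well, onto pre-dispensed compounds (50 to 0.00085 μM, DMSO ≤0.5%). Cultures were held 4 days at 37 °C, 5% CO2. Resorufin-β-D-galactopyranoside (5 µM in PBS with Igepal) was added for 4 h at room temperature, and fluorescence was read at 531/595 nm. Untreated parasites served as negative control.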

[2] = tested on: HepG2; assay: Cytotoxicity against human HepG2 cells 48 hrs by CellTiter-Glo luminiscence assay; format: functional; details: HepG2, 48 h, read-out: TC50 (the source's name)
Summary of the method: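 Human hepatoma cells were plated at 3,000 cells/well onto pre-dispensed compounds, handled as for the fibroblast assay, and incubated 48 h at 37 °C, 5% CO2. ATP-based viability was read by CellTiter-Glo luminescence after room-temperature incubation. TC50 was obtained by nonlinear regression.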

[3] = Cytotoxicity against mouse NIH/3T3 cells after 4 days by CellTiter-Glo luminiscence assay; format: cell-based, NIH3T3; details: read-out: TC50
Summary of the method: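 Mouse embryonic fibroblasts were seeded at 1x10^3 cells/well onto pre-dispensed compounds (top concentration 100 μM) for 4 days at 37 °C, 5% CO2. Controls were 0.5% DMSO (100% viable) and amphotericin B 50 μM (100% toxicity). Viability was measured as ATP by CellTiter-Glo luminescence at room temperature. TC50 was obtained by nonlinear regression.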

[4] = Selectivity index, ratio of TC50 for mouse NIH/3T3 cells to IC50 for amastigotes stage of recombinant Trypanosoma cruzi Tulahuen expressing beta galactosidase infected in NIH/3T3 cells; format: toxicity, cell-based; details: read-out: Selectivity Index

Row | SMILES | IC50 ([1]; read-out: IC50) [µM] | IC50 ([1]; read-out: pIC50 (converted)) [µM] | CC50 [2] [µM] | CC50 at 96 h [3] [µM] | selectivity ratio [4]
1 | C/C(=N\Nc1nc(-c2ccc(F)cc2)cs1)c1ccccn1 | 1.32 | 1.32 | 91.2 | 4.9 | 
2 | C/C(=N\Nc1nc(-c2cccc3ccccc23)cs1)c1ccccn1 | 0.93 | 0.933 | > 100 | 4.47 | 
3 | CC/C(=N\Nc1nc(-c2ccc(Br)cc2)c(C)s1)c1cccc(Br)c1 | 24.6 | 24.5 | > 100 | 33.1 | 
4 | NC(=S)N/N=C/CSc1ccc(F)cc1 | 5.89 | 5.89 | > 100 | > 50.1 | 
5 | COc1ccc(SC/C=N/NC(N)=S)cc1 | 17.4 | 17.4 | > 100 | 0.52 | 
6 | C/C(=N\Nc1nc(-c2ccc(Br)cc2)cs1)c1ccccn1 | 1 | 1 | 85.1 | 3.98 | 
7 | Fc1ccc(-c2csc(N/N=C/c3ccccn3)n2)cc1 | 2.29 | 2.29 | 18.2 | > 50.1 | 
8 | CCC1S/C(=N/N=C(\C)c2ccc(Cl)c(Cl)c2)N(c2ccccc2)C1=O (configuration not stated) | > 50.1 |  | > 100 | > 50.1 | 
9 | Brc1ccc(-c2csc(N/N=C/c3ccccn3)n2)cc1 | 2.24 | 2.24 | > 100 | 14.1 | 
10 | C/C(=N\N=C(\N)S)c1ccc(Cl)c(Cl)c1 | 0.63 |  | 43.6 | 17.8 | 
11 | NC(=S)N/N=C/CSc1cc(Cl)ccc1Cl | 2.57 | 2.57 | > 100 | > 50.1 | 
12 | CC/C(=N\Nc1nc(-c2ccc(C)cc2)cs1)c1cccc(Br)c1 | 26.3 | 26.3 | > 100 | > 50.1 | 
13 | C/C(=N\Nc1nc(-c2cccc([N+](=O)[O-])c2)cs1)c1ccccn1 | 0.89 | 0.891 | > 100 | 3.63 | 
14 | COc1ccc(-c2csc(N/N=C(\C)c3ccccn3)n2)cc1 | 2.24 | 2.24 | > 100 | 3.47 | 
15 | NC(=S)N/N=C/CSc1ccc(Br)cc1 | 1.62 | 1.62 | 53.7 | 28.8 | 
16 | NC(=S)N/N=C/CSc1ccc(Cl)cc1 | 2.09 | 2.09 | 75.9 | 39.8 | 
17 | COc1ccc(-c2csc(N/N=C(\C)c3ccc(Cl)c(Cl)c3)n2)cc1 | 17 | 17 | > 100 | > 50.1 | 
18 | C/C(=N\Nc1nc(-c2ccccc2)cs1)c1ccccn1 | 1.12 | 1.12 | 91.2 | 3.89 | 
19 | C/C(=N\Nc1nc(-c2ccc(F)cc2)cs1)c1ccc(Cl)c(Cl)c1 | 16.2 | 16.2 | > 100 | 28.2 | 
20 | C/C(=N\N=C1\SC(C)C(=O)N1c1ccccc1)c1ccc(Cl)c(Cl)c1 (configuration not stated) | > 50.1 |  | > 100 | > 50.1 | 
21 | CC/C(=N\Nc1nc(-c2ccccc2)cs1)c1cccc(Br)c1 | 18.2 | 18.2 | > 100 | 26.3 | 
22 | COc1ccc(-c2csc(N/N=C/c3ccccn3)n2)cc1 | 2.69 | 2.69 | > 100 | 11.5 | 
23 | C(=N\Nc1nc(-c2cccc3ccccc23)cs1)/c1ccccn1 | 3.39 | 3.39 | > 100 | 7.24 | 
24 | C/C(=N\Nc1nc(-c2ccc([N+](=O)[O-])cc2)cs1)c1ccccn1 | 1.26 | 1.26 | > 100 | 20.9 | 
25 | C/C(=N\Nc1nc(-c2ccc(Cl)cc2Cl)cs1)c1ccccn1 | 1.55 | 1.55 | > 100 | 2 | 
26 | Cc1cccc(SC/C=N/NC(N)=S)c1 | 3.24 | 3.24 | > 100 | > 50.1 | 
27 | Clc1ccc(-c2csc(N/N=C/c3ccccn3)n2)cc1 | 1.86 | 1.86 | > 100 | > 50.1 | 26.9

Now from value to molecule, other results behind:

Row | IC50 ([1]; read-out: IC50) [µM] | IC50 ([1]; read-out: pIC50 (converted)) [µM] | SMILES | CC50 [2] [µM] | CC50 at 96 h [3] [µM] | selectivity ratio [4]
28 | 4.9 | 4.9 | C/C(=N\Nc1nc(-c2ccccc2)c(C)s1)c1ccc(Cl)c(Cl)c1 | > 100 | 28.2 | 
29 | 4.9 | 4.9 | Cc1ccccc1SC/C=N/NC(N)=S | > 100 | > 50.1 | 
30 | 1.7 | 1.7 | C/C(=N\Nc1nc(-c2ccc(C)cc2)cs1)c1ccccn1 | > 100 | 4.47 | 
31 | 1.05 | 1.05 | C/C(=N\Nc1nc(-c2ccc(Cl)cc2)cs1)c1ccccn1 | > 100 | 5.25 | 
32 | 2.19 | 2.19 | C(=N\Nc1nc(-c2ccccc2)cs1)/c1ccccn1 | > 100 | 17 | 
33 | 9.33 | 9.33 | NC(=S)N/N=C/CSc1ccccc1 | > 100 | 3.55 | 
34 | 3.24 | 3.24 | Cc1ccc(C)c(SC/C=N/NC(N)=S)c1 | > 100 | 20.9 | 
35 | 17 |  | CNC(=S)N/N=C(\C)c1ccc(Cl)c(Cl)c1 | > 100 | > 50.1 | 
36 | > 50.1 |  | C/C(=N\N=C1\SC(C(C)C)C(=O)N1c1ccccc1)c1ccc(Cl)c(Cl)c1 (configuration not stated) | > 100 | > 50.1 | 
37 | 8.32 | 8.32 | C/C(=N\Nc1nc(C)cs1)c1ccc(Cl)c(Cl)c1 | > 100 | 38.9 | 
38 | 0.79 | 0.794 | Clc1ccc(-c2csc(N/N=C/c3ccccn3)n2)cc1Cl | > 100 | 10.7 | 
39 | 1.35 | 1.35 | C/C(=N\Nc1nc(-c2ccc(Br)cc2)c(C)s1)c1ccccn1 | > 100 | 2 | 
40 | 1.26 | 1.26 | C/C(=N\Nc1nc(-c2ccc(Cl)c(Cl)c2)cs1)c1ccccn1 | > 100 | 2.34 | 
41 | 11 |  | O=[N+]([O-])c1ccc(-c2csc(N/N=C/c3ccccn3)n2)cc1 | > 100 | > 50.1 | 
42 | 3.09 | 3.09 | NC(=S)N/N=C/CSc1ccccc1Cl | > 100 | > 50.1 | 
43 | 1.62 | 1.62 | O=[N+]([O-])c1cccc(-c2csc(N/N=C/c3ccccn3)n2)c1 | > 100 | 38 | 23.5
44 | 6.46 | 6.46 | Cc1ccc(SC/C=N/NC(N)=S)cc1 | > 100 | > 50.1 | 
45 | 2.63 | 2.63 | Cc1ccc(-c2csc(N/N=C/c3ccccn3)n2)cc1 | > 100 | 43.6 | 
46 | 1.05 | 1.05 | Clc1ccc(-c2csc(N/N=C/c3ccccn3)n2)c(Cl)c1 | > 100 | 14.5 | 
47 | 30.2 | 30.2 | CC/C(=N\Nc1nc(-c2ccc(OC)cc2)cs1)c1cccc(Br)c1 | > 100 | > 50.1 | 
48 | 1.38 | 1.38 | Cc1sc(N/N=C/c2ccccn2)nc1-c1ccc(Br)cc1 | > 100 | 18.6 | 
49 | 1.78 | 1.78 | NC(=S)N/N=C/CSc1cccc(Cl)c1 | > 100 | > 50.1 | 28.1
50 | 22.9 | 22.9 | CC/C(=N\Nc1nc(-c2cccc([N+](=O)[O-])c2)cs1)c1cccc(Br)c1 | > 100 | 38 | 
